Data: ChEMBL document CHEMBL4715745, “Synthesis and biological evaluation of novel FK228 analogues as potential isoform selective HDAC inhibitors” (Eur J Med Chem, 2016)

Tests used:
[1] = Growth inhibition of human HBC4 cells measured after 48 hrs by sulforhodamine B assay; assay type: functional
In short: (§1)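 Panel of 39 human cancer cell lines tested at the Japanese Foundation for Cancer Research. Five concentrations per compound, spanning 10⁻¹¹–10⁻⁷ M, 10⁻¹⁰–10⁻⁶ M or 10⁻⁸–10⁻⁴ M, were used to build dose-response curves. GI₅₀ is the concentration giving 50% growth inhibition relative to control.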

[2] = test system: KM12; assay: Growth inhibition of human KM12 cells measured after 48 hrs by sulforhodamine B assay; assay type: functional; in short: as §1
[3] = test system: U-251; assay: Growth inhibition of human U-251 cells measured after 48 hrs by sulforhodamine B assay; assay type: functional; in short: as §1
[4] = test system: SNB-75; assay: Growth inhibition of human SNB-75 cells measured after 48 hrs by sulforhodamine B assay; assay type: functional; in short: as §1
[5] = test system: LOX IMVI; assay: Growth inhibition of human LOX IMVI cells measured after 48 hrs by sulforhodamine B assay; assay type: functional; in short: as §1
[6] = test system: SF-539; assay: Growth inhibition of human SF-539 cells measured after 48 hrs by sulforhodamine B assay; assay type: functional; in short: as §1
[7] = test system: SF-295; assay: Growth inhibition of human SF-295 cells measured after 48 hrs by sulforhodamine B assay; assay type: functional; in short: as §1
[8] = test system: St-4; assay: Growth inhibition of human St-4 cells measured after 48 hrs by sulforhodamine B assay; assay type: functional; in short: as §1
[9] = test system: SK-OV-3; assay: Growth inhibition of human SK-OV-3 cells measured after 48 hrs by sulforhodamine B assay; assay type: functional; in short: as §1
[10] = test system: PC-3; assay: Growth inhibition of human PC-3 cells measured after 48 hrs by sulforhodamine B assay; assay type: functional; in short: as §1
[11] = test system: SNB-78; assay: Growth inhibition of human SNB-78 cells measured after 48 hrs by sulforhodamine B assay; assay type: functional; in short: as §1
[12] = test system: ACHN; assay: Growth inhibition of human ACHN cells measured after 48 hrs by sulforhodamine B assay; assay type: functional; in short: as §1
[13] = test system: RXF 631; assay: Growth inhibition of human RXF 631 cells measured after 48 hrs by sulforhodamine B assay; assay type: functional; in short: as §1
[14] = test system: DU-145; assay: Growth inhibition of human DU-145 cells measured after 48 hrs by sulforhodamine B assay; assay type: functional; in short: as §1
[15] = test system: MKN-7; assay: Growth inhibition of human MKN-7 cells measured after 48 hrs by sulforhodamine B assay; assay type: functional; in short: as §1
[16] = test system: OVCAR-3; assay: Growth inhibition of human OVCAR-3 cells measured after 48 hrs by sulforhodamine B assay; assay type: functional; in short: as §1
[17] = test system: NCI-H460; assay: Growth inhibition of human NCI-H460 cells measured after 48 hrs by sulforhodamine B assay; assay type: functional; in short: as §1
[18] = test system: HCC 2998; assay: Growth inhibition of human HCC 2998 cells measured after 48 hrs by sulforhodamine B assay; assay type: functional; in short: as §1
[19] = test system: MKN-28; assay: Growth inhibition of human MKN-28 cells measured after 48 hrs by sulforhodamine B assay; assay type: functional; in short: as §1
[20] = test system: MKN-74; assay: Growth inhibition of human MKN-74 cells measured after 48 hrs by sulforhodamine B assay; assay type: functional; in short: as §1
[21] = test system: HT-29; assay: Growth inhibition of human HT-29 cells measured after 48 hrs by sulforhodamine B assay; assay type: functional; in short: as §1
[22] = test system: HCT-116; assay: Growth inhibition of human HCT-116 cells measured after 48 hrs by sulforhodamine B assay; assay type: functional; in short: as §1
[23] = target: T1, Protein deacetylase HDAC6 (Mus musculus, UniProt Q9Z2V5); assay: Inhibition of mouse HDAC6 expressed in 293T cells using Ac-KGLGK(Ac)-MCA as substrate incubated for 30 mins in presence of 0.1 mM DTT by fluorescence plate reader assay; parameters: species or system HEK293T
T1 sequence (Q9Z2V5 whole entry): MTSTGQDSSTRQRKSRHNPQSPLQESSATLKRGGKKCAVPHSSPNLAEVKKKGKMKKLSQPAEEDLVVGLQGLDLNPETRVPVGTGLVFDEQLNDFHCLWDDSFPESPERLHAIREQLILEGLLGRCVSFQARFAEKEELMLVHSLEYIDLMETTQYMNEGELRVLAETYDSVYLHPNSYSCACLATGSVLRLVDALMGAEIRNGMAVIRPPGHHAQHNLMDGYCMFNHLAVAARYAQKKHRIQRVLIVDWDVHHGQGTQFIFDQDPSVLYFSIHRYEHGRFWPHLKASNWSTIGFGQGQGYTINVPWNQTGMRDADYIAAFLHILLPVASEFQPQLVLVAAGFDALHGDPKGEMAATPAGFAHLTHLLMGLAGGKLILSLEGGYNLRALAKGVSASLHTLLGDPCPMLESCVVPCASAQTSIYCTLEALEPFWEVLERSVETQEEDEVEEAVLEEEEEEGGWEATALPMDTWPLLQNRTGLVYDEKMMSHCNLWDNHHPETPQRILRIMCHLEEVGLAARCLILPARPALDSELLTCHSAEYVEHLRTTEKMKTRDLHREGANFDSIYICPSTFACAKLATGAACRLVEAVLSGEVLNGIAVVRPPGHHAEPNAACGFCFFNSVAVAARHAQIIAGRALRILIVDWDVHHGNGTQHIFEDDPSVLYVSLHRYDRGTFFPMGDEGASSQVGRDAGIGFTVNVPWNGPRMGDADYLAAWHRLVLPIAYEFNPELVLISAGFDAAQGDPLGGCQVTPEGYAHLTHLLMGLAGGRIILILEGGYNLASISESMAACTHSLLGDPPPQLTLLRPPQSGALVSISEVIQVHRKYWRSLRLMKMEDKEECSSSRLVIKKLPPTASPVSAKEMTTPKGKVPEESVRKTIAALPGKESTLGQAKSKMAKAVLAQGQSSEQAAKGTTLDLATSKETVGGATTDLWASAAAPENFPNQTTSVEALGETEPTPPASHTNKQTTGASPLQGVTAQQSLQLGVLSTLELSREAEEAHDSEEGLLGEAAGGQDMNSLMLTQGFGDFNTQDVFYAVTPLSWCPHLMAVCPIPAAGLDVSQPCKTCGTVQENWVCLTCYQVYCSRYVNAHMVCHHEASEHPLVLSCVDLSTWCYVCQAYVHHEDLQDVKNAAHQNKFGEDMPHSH
In short: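 HDAC enzyme assay run in the presence of 0.1 mM dithiothreitol (DTT); IC₅₀ determined.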

[24] = test system: NCI-H522; assay: Growth inhibition of human NCI-H522 cells measured after 48 hrs by sulforhodamine B assay; assay type: functional; in short: as §1
[25] = Growth inhibition of human HBC5 cells measured after 48 hrs by sulforhodamine B assay; assay type: functional; in short: as §1
[26] = test system: HCT-15; assay: Growth inhibition of human HCT-15 cells measured after 48 hrs by sulforhodamine B assay; assay type: functional; in short: as §1
[27] = test system: OVCAR-5; assay: Growth inhibition of human OVCAR-5 cells measured after 48 hrs by sulforhodamine B assay; assay type: functional; in short: as §1
[28] = test system: OVCAR-4; assay: Growth inhibition of human OVCAR-4 cells measured after 48 hrs by sulforhodamine B assay; assay type: functional; in short: as §1
[29] = test system: DMS-114; assay: Growth inhibition of human DMS-114 cells measured after 48 hrs by sulforhodamine B assay; assay type: functional; in short: as §1
[30] = Growth inhibition of human BSY1 cells measured after 48 hrs by sulforhodamine B assay; assay type: functional; details: BSY-1; in short: as §1
[31] = test system: MKN-1; assay: Growth inhibition of human MKN-1 cells measured after 48 hrs by sulforhodamine B assay; assay type: functional; in short: as §1
[32] = test system: NCI-H226; assay: Growth inhibition of human NCI-H226 cells measured after 48 hrs by sulforhodamine B assay; assay type: functional; in short: as §1
[33] = test system: A549; assay: Growth inhibition of human A549 cells measured after 48 hrs by sulforhodamine B assay; assay type: functional; in short: as §1
[34] = test system: OVCAR-8; assay: Growth inhibition of human OVCAR-8 cells measured after 48 hrs by sulforhodamine B assay; assay type: functional; in short: as §1
[35] = test system: MDA-MB-231; assay: Growth inhibition of human MDA-MB-231 cells measured after 48 hrs by sulforhodamine B assay; assay type: functional; in short: as §1
[36] = test system: MKN-45; assay: Growth inhibition of human MKN-45 cells measured after 48 hrs by sulforhodamine B assay; assay type: functional; in short: as §1
[37] = test system: SF-268; assay: Growth inhibition of human SF-268 cells measured after 48 hrs by sulforhodamine B assay; assay type: functional; in short: as §1
[38] = test system: NCI-H23; assay: Growth inhibition of human NCI-H23 cells measured after 48 hrs by sulforhodamine B assay; assay type: functional; in short: as §1
[39] = test system: DMS-273; assay: Growth inhibition of human DMS-273 cells measured after 48 hrs by sulforhodamine B assay; assay type: functional; in short: as §1
[40] = Selectivity index, ratio of IC50 for mouse HDAC6 expressed in 293T cells to IC50 for human HDAC1 expressed in 293T cells using Ac-KGLGK(Ac)-MCA as substrate incubated for 30 mins in presence of 0.1 mM DTT by fluorescence plate reader assay; details: 0.5 h
In short: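 Ratio of HDAC6 IC₅₀ to HDAC1 IC₅₀, taken as selectivity for class I HDAC1 over class II HDAC6. Both enzyme assays were run in the presence of 0.1 mM DTT.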

[41] = target: Histone deacetylase 1 (Homo sapiens, UniProt Q13547); assay: Inhibition of human HDAC1 expressed in 293T cells using Ac-KGLGK(Ac)-MCA as substrate incubated for 30 mins in presence of 0.1 mM DTT by fluorescence plate reader assay; parameters: species or system HEK293T
[42] = test system: MCF7; assay: Growth inhibition of human MCF7 cells measured after 48 hrs by sulforhodamine B assay; assay type: functional; in short: as §1

Chain of Histone deacetylase 1 (Q13547 whole entry): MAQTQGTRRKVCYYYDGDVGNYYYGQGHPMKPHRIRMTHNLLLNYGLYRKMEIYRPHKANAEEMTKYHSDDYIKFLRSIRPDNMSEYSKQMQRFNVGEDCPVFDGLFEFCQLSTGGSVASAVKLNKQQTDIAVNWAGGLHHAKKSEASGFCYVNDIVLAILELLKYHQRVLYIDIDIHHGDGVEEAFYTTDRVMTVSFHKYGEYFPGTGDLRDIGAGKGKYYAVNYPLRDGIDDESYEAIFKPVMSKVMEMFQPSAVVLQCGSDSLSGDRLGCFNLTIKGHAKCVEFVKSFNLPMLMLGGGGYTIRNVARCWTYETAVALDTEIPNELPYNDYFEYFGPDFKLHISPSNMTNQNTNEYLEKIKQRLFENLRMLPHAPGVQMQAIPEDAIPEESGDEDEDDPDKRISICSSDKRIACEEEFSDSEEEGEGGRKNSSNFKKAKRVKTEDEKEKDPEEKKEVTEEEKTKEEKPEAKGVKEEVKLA

## CC(C)[C@H]1NC(=O)C[C@H]2/C=C/CCSSC[C@@H](NC1=O)C(=O)N[C@H](Cc1ccccc1)C(=O)NCC(=O)O2
[1]
  GI50: 37 nM
[2]
  GI50: 2.8 nM
[3]
  GI50: 22 nM
[4]
  GI50: 8.7 nM
[5]
  GI50: 2.2 nM
[6]
  GI50: 3.3 nM
[7]
  GI50: 21 nM
[8]
  GI50: 34 nM
[9]
  GI50: 2.4 nM
[10]
  GI50: 5.7 nM
[11]
  GI50: 8.6 nM
[12]
  GI50: 24 nM
[13]
  GI50: 7.9 nM
[14]
  GI50: 3.6 nM
[15]
  GI50: 35 nM
[16]
  GI50: 17 nM
[17]
  GI50: 6.2 nM
[18]
  GI50: 3.2 nM
[19]
  GI50: 78 nM
[20]
  GI50: 5.9 nM
[21]
  GI50: 3 nM
[22]
  GI50: 2.6 nM
[23]
  IC50: 54.9 nM
[24]
  GI50: 0.72 nM
[25]
  GI50: 84 nM
[26]
  GI50: 100 nM
[27]
  GI50: 6.8 nM
[28]
  GI50: 27 nM
[29]
  GI50: 4.1 nM
[30]
  GI50: 36 nM
[31]
  GI50: 2.6 nM
[32]
  GI50: 4.8 nM
[33]
  GI50: 3.4 nM
[34]
  GI50: 4.6 nM
[35]
  GI50: 8.7 nM
[36]
  GI50: 64 nM
[37]
  GI50: 5 nM
[38]
  GI50: 4.4 nM
[39]
  GI50: 20 nM
[40]
  Ratio IC50: 102
[41]
  IC50: 0.54 nM
[42]
  GI50: 62 nM

## CC(C)C[C@@H]1NC(=O)[C@H]2CSSCC/C=C/[C@H](CC(=O)N[C@H](C(C)C)C(=O)N2)OC(=O)CNC1=O
[1]
  GI50: 1400 nM
[2]
  GI50: 1100 nM
[3]
  GI50: 330 nM
[4]
  GI50: 1000 nM
[5]
  GI50: 180 nM
[6]
  GI50: 1500 nM
[7]
  GI50: 1500 nM
[8]
  GI50: 2100 nM
[9]
  GI50: 1500 nM
[10]
  GI50: 1400 nM
[11]
  GI50: 1800 nM
[12]
  GI50: 9400 nM
[13]
  GI50: 3200 nM
[14]
  GI50: 830 nM
[15]
  GI50: 1800 nM
[16]
  GI50: 1500 nM
[17]
  GI50: 1100 nM
[18]
  GI50: 1300 nM
[19]
  GI50: 1800 nM
[20]
  GI50: 1500 nM
[21]
  GI50: 690 nM
[22]
  GI50: 340 nM
[23]
  IC50: 2260 nM
[24]
  GI50: 200 nM
[25]
  GI50: 1700 nM
[26]
  GI50: 17000 nM
[27]
  GI50: 1200 nM
[28]
  GI50: 1600 nM
[29]
  GI50: 680 nM
[30]
  GI50: 1500 nM
[31]
  GI50: 1100 nM
[32]
  GI50: 1600 nM
[33]
  GI50: 720 nM
[34]
  GI50: 1500 nM
[35]
  GI50: 1200 nM
[36]
  GI50: 2200 nM
[37]
  GI50: 820 nM
[38]
  GI50: 1200 nM
[39]
  GI50: 1400 nM
[40]
  Ratio IC50: 198
[41]
  IC50: 11.4 nM
[42]
  GI50: 1600 nM
